Converted amounts (≈) assume the structure as drawn.
Experiments:
Format in all cases: functional
Enterococcus faecalis = test: Antibacterial activity against Enterococcus faecalis ATCC 29212 by broth microdilution method
Summary of the method: (§1)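 Broth microdilution MICs were run per CLSI M07-A8 (2009). The strain panel included C. difficile ATCC 43255, E. faecalis ATCC 29212 and S. pyogenes ATCC BAA-595.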

[1] = Antibacterial activity against Clostridium difficile ATCC 43255 by broth microdilution method; conditions: Clostridioides difficile; summary of the method: as §1
Staphylococcus aureus = test: Antibacterial activity against Staphylococcus aureus A4.018 by broth microdilution method
Enterococcus faecium = test: Antibacterial activity against Enterococcus faecium 7130724 by broth microdilution method
Escherichia coli = test: Inhibition of protein synthesis in Escherichia coli S30 extract at 2 uM after 75 mins by luciferase based luminescence assay relative to GE2270A
Streptococcus pyogenes = test: Antibacterial activity against Streptococcus pyogenes ATCC BAA-595 by broth microdilution method; summary of the method: as §1

| SMILES | MIC (Enterococcus faecalis) [µg/mL] | MIC [1] [µg/mL] | MIC (Staphylococcus aureus) [µg/mL] | MIC (Enterococcus faecium) [µg/mL] | inhibition at 2 µM (Escherichia coli) [%] | MIC (Streptococcus pyogenes) [µg/mL] |
| --- | --- | --- | --- | --- | --- | --- |
| CNC(=O)C[C@@H]1NC(=O)c2csc(n2)-c2ccc(-c3nc(NC(=O)CC[C@@H](CC(=O)O)C(=O)O)cs3)nc2-c2csc(n2)-c2csc(n2)[C@H]([C@@H](O)c2ccccc2)NC(=O)CNC(=O)c2nc(sc2COC)[C@H](C(C)C)NC(=O)c2nc1sc2C | 16 (≈ 12.6 µM) | 4 (≈ 3.15 µM) | 32 (≈ 25.2 µM) | 32 (≈ 25.2 µM) | 30 | > 32 |
| CNC(=O)C[C@@H]1NC(=O)c2csc(n2)-c2ccc(-c3nc(N(CCCCC(=O)O)C(=O)[C@H]4CC[C@@H](C(=O)O)O4)cs3)nc2-c2csc(n2)-c2csc(n2)[C@H]([C@@H](O)c2ccccc2)NC(=O)CNC(=O)c2nc(sc2COC)[C@H](C(C)C)NC(=O)c2nc1sc2C | > 32 | > 4 | > 32 | > 32 | 30 | > 32 |
| CNC(=O)C[C@@H]1NC(=O)c2csc(n2)-c2ccc(-c3nc(N(CCOCC(=O)O)C(=O)O[C@H]4CC[C@H](C(=O)O)CC4)cs3)nc2-c2csc(n2)-c2csc(n2)[C@H]([C@@H](O)c2ccccc2)NC(=O)CNC(=O)c2nc(sc2COC)[C@H](C(C)C)NC(=O)c2nc1sc2C | 2 (≈ 1.46 µM) | 0.125 (≈ 0.0913 µM) | 4 (≈ 2.92 µM) | 2 (≈ 1.46 µM) | 67 | 4 (≈ 2.92 µM) |
| CNC(=O)C[C@@H]1NC(=O)c2csc(n2)-c2ccc(-c3nc(N(CCCCC(=O)O)C(=O)N4CCC(C(=O)O)CC4)cs3)nc2-c2csc(n2)-c2csc(n2)[C@H]([C@@H](O)c2ccccc2)NC(=O)CNC(=O)c2nc(sc2COC)[C@H](C(C)C)NC(=O)c2nc1sc2C | > 32 | > 4 | > 32 | > 32 | 30 | > 32 |
| CNC(=O)C[C@@H]1NC(=O)c2csc(n2)-c2ccc(-c3nc(N(C/C=C/C(=O)O)C(=O)O[C@H]4CC[C@H](C(=O)O)CC4)cs3)nc2-c2csc(n2)-c2csc(n2)[C@H]([C@@H](O)c2ccccc2)NC(=O)CNC(=O)c2nc(sc2COC)[C@H](C(C)C)NC(=O)c2nc1sc2C | 0.25 (≈ 0.185 µM) | 0.03 (≈ 0.0222 µM) | 0.5 (≈ 0.37 µM) | 0.5 (≈ 0.37 µM) | 67 | 2 (≈ 1.48 µM) |
| CNC(=O)C[C@@H]1NC(=O)c2csc(n2)-c2ccc(-c3nc(N(CCCCC(=O)O)C(=O)OC(CCCCC(=O)O)CCC(=O)O)cs3)nc2-c2csc(n2)-c2csc(n2)[C@H]([C@@H](O)c2ccccc2)NC(=O)CNC(=O)c2nc(sc2COC)[C@H](C(C)C)NC(=O)c2nc1sc2C (some centres not stated) | 16 (≈ 11.2 µM) | 2 (≈ 1.4 µM) | 32 (≈ 22.4 µM) | 32 (≈ 22.4 µM) | 50 | > 32 |
| CNC(=O)C[C@@H]1NC(=O)c2csc(n2)-c2ccc(-c3nc(N(CCCCC(=O)O)C(=O)OCC(CCCCC(=O)O)CC(=O)O)cs3)nc2-c2csc(n2)-c2csc(n2)[C@H]([C@@H](O)c2ccccc2)NC(=O)CNC(=O)c2nc(sc2COC)[C@H](C(C)C)NC(=O)c2nc1sc2C (some centres not stated) | 8 (≈ 5.61 µM) | 1 (≈ 0.701 µM) | 8 (≈ 5.61 µM) | 8 (≈ 5.61 µM) | 50 | 32 (≈ 22.4 µM) |
| CNC(=O)C[C@@H]1NC(=O)c2csc(n2)-c2ccc(-c3nc(NC(=O)N4C[C@H](CCC(=O)O)C[C@H](CCC(=O)O)C4)cs3)nc2-c2csc(n2)-c2csc(n2)[C@H]([C@@H](O)c2ccccc2)NC(=O)CNC(=O)c2nc(sc2COC)[C@H](C(C)C)NC(=O)c2nc1sc2C | 2 (≈ 1.48 µM) | 0.25 (≈ 0.185 µM) | 4 (≈ 2.96 µM) | 4 (≈ 2.96 µM) | 30 | 4 (≈ 2.96 µM) |
| CNC(=O)C[C@@H]1NC(=O)c2csc(n2)-c2ccc(-c3nc(N(CCCCC(CCC(=O)O)C(=O)O)C(=O)O[C@H]4CC[C@H](C(=O)O)CC4)cs3)nc2-c2csc(n2)-c2csc(n2)[C@H]([C@@H](O)c2ccccc2)NC(=O)CNC(=O)c2nc(sc2COC)[C@H](C(C)C)NC(=O)c2nc1sc2C (some centres not stated) | 8 (≈ 5.51 µM) | 0.25 (≈ 0.172 µM) | 16 (≈ 11 µM) | 8 (≈ 5.51 µM) | 50 | 8 (≈ 5.51 µM) |
| CNC(=O)C[C@@H]1NC(=O)c2csc(n2)-c2ccc(-c3nc(N(CCCC(=O)O)C(=O)CCCC(=O)O)cs3)nc2-c2csc(n2)-c2csc(n2)[C@H]([C@@H](O)c2ccccc2)NC(=O)CNC(=O)c2nc(sc2COC)[C@H](C(C)C)NC(=O)c2nc1sc2C | > 32 | > 4 | > 32 | > 32 | 30 | > 32 |
| CNC(=O)C[C@@H]1NC(=O)c2csc(n2)-c2ccc(-c3nc(N(CCCCC(=O)O)C(=O)O[C@]4(CCCCC(=O)O)CC[C@@H](C(=O)O)CC4)cs3)nc2-c2csc(n2)-c2csc(n2)[C@H]([C@@H](O)c2ccccc2)NC(=O)CNC(=O)c2nc(sc2COC)[C@H](C(C)C)NC(=O)c2nc1sc2C | 4 (≈ 2.73 µM) | – | 8 (≈ 5.45 µM) | 8 (≈ 5.45 µM) | 50 | 16 (≈ 10.9 µM) |
| CNC(=O)C[C@@H]1NC(=O)c2csc(n2)-c2ccc(-c3nc(N(CCCCC(=O)O)C(=O)O[C@H]4CC[C@](CCCCC(=O)O)(C(=O)O)CC4)cs3)nc2-c2csc(n2)-c2csc(n2)[C@H]([C@@H](O)c2ccccc2)NC(=O)CNC(=O)c2nc(sc2COC)[C@H](C(C)C)NC(=O)c2nc1sc2C | 0.5 (≈ 0.341 µM) | 0.03 (≈ 0.0205 µM) | 1 (≈ 0.682 µM) | 1 (≈ 0.682 µM) | 50 | 4 (≈ 2.73 µM) |
| CNC(=O)C[C@@H]1NC(=O)c2csc(n2)-c2ccc(-c3nc(N(CCCCC(=O)O)C(=O)OCC4CC4C(=O)O)cs3)nc2-c2csc(n2)-c2csc(n2)[C@H]([C@@H](O)c2ccccc2)NC(=O)CNC(=O)c2nc(sc2COC)[C@H](C(C)C)NC(=O)c2nc1sc2C (some centres not stated) | 0.125 (≈ 0.0934 µM) | 0.03 (≈ 0.0224 µM) | 0.25 (≈ 0.187 µM) | 0.5 (≈ 0.374 µM) | 67 | 2 (≈ 1.49 µM) |
| CNC(=O)C[C@@H]1NC(=O)c2csc(n2)-c2ccc(-c3nc(N(CCCC(CCCCCCC(=O)O)C(=O)O)C(=O)O[C@H]4CC[C@H](C(=O)O)CC4)cs3)nc2-c2csc(n2)-c2csc(n2)[C@H]([C@@H](O)c2ccccc2)NC(=O)CNC(=O)c2nc(sc2COC)[C@H](C(C)C)NC(=O)c2nc1sc2C (some centres not stated) | 0.25 (≈ 0.167 µM) | 0.06 (≈ 0.0401 µM) | 1 (≈ 0.669 µM) | 0.5 (≈ 0.334 µM) | 50 | 1 (≈ 0.669 µM) |
| CNC(=O)C[C@@H]1NC(=O)c2csc(n2)-c2ccc(-c3nc(N(CCCCC(=O)O)C(=O)[C@H]4CC[C@H]4C(=O)O)cs3)nc2-c2csc(n2)-c2csc(n2)[C@H]([C@@H](O)c2ccccc2)NC(=O)CNC(=O)c2nc(sc2COC)[C@H](C(C)C)NC(=O)c2nc1sc2C | 16 (≈ 12.1 µM) | 4 (≈ 3.02 µM) | 32 (≈ 24.2 µM) | 32 (≈ 24.2 µM) | 30 | > 32 |
| CNC(=O)C[C@@H]1NC(=O)c2csc(n2)-c2ccc(-c3nc(N(CCCCC(=O)O)C(=O)OCCC(CCCCC(=O)O)C(=O)O)cs3)nc2-c2csc(n2)-c2csc(n2)[C@H]([C@@H](O)c2ccccc2)NC(=O)CNC(=O)c2nc(sc2COC)[C@H](C(C)C)NC(=O)c2nc1sc2C (some centres not stated) | 8 (≈ 5.61 µM) | 0.5 (≈ 0.35 µM) | 16 (≈ 11.2 µM) | 16 (≈ 11.2 µM) | 50 | 32 (≈ 22.4 µM) |
| CNC(=O)C[C@@H]1NC(=O)c2csc(n2)-c2ccc(-c3nc(NC(=O)CC[C@H](CC(=O)O)C(=O)O)cs3)nc2-c2csc(n2)-c2csc(n2)[C@H]([C@@H](O)c2ccccc2)NC(=O)CNC(=O)c2nc(sc2COC)[C@H](C(C)C)NC(=O)c2nc1sc2C | 4 (≈ 3.15 µM) | 4 (≈ 3.15 µM) | 8 (≈ 6.31 µM) | 8 (≈ 6.31 µM) | 30 | > 32 |
| CNC(=O)C[C@@H]1NC(=O)c2csc(n2)-c2ccc(-c3nc(N(CCCCC(=O)O)C(=O)[C@H]4CC[C@H](C(=O)O)CC4)cs3)nc2-c2csc(n2)-c2csc(n2)[C@H]([C@@H](O)c2ccccc2)NC(=O)CNC(=O)c2nc(sc2COC)[C@H](C(C)C)NC(=O)c2nc1sc2C | 32 (≈ 23.7 µM) | 2 (≈ 1.48 µM) | 16 (≈ 11.8 µM) | > 32 | 30 | > 32 |
| CNC(=O)C[C@@H]1NC(=O)c2csc(n2)-c2ccc(-c3nc(N(C)C(=O)CCCC(=O)O)cs3)nc2-c2csc(n2)-c2csc(n2)[C@H]([C@@H](O)c2ccccc2)NC(=O)CNC(=O)c2nc(sc2COC)[C@H](C(C)C)NC(=O)c2nc1sc2C | 2 (≈ 1.63 µM) | – | 2 (≈ 1.63 µM) | 4 (≈ 3.27 µM) | 30 | > 64 |
